Assay [1] has as its target Cannabinoid receptor 1 (Homo sapiens) (UniProt P21554). Put plainly: Displacement of [3H]CP55940 from human CB1 receptor at 10 uM incubated for 90 mins. An outline of the steps:
(§1)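 Membranes expressing hCB1 or hCB2 in 50 mM Tris-HCl buffer, pH 7.4, with 2.5 mM EDTA, 5 mM MgCl2 and 0.5% fatty acid-free BSA. Incubated with compound (10 μM screening) or vehicle plus 0.5 nM [3H]CP55,940 for 90 min at 30 °C. Non-specific binding defined with 10 μM […]. GF/B filtration, ice-cold buffer washes, radioactivity counted. Two independent experiments in triplicate.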

Another assay deals with T1, Monoglyceride lipase (Homo sapiens, UniProt Q99685).
T1 sequence (Q99685 whole entry): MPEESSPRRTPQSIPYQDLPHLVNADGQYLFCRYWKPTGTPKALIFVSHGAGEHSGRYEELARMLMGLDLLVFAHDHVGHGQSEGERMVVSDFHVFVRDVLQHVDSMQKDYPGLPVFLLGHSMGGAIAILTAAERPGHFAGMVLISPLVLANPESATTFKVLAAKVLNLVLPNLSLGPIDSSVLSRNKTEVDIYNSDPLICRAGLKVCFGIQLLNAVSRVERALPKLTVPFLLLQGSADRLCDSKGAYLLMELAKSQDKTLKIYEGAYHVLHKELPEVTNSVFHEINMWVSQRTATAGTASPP
Put plainly: Inhibition of human recombinant MAGL using 4-nitrophenylacetate as substrate incubated for 30 mins by microplate reader analysis.

The target of assay [2] is T2, Monoglyceride lipase (Homo sapiens) (UniProt Q99685).
T2 sequence (whole entry): T1 sequence (Q99685 whole entry)
Nature of the assay: Reversible inhibition of human recombinant MAGL using 4-nitrophenylacetate as substrate at 320 nM incubated for 15 mins by microplate reader analysis. An outline of the steps:
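Human recombinant MAGL (880 ng in Tris buffer, pH 7.2) incubated 60 min at room temperature with compound at 320 nM in the mixture, then diluted 40-fold in buffer. After 15 min, reaction started with 4-NPA 500 μM (stock added). Activity read at 405 nm after 30 min. Undiluted comparison run at 320 nM and 8 nM.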

The target of assay [3] is Cannabinoid receptor 2 (Homo sapiens) (UniProt P34972). Nature of the assay: Displacement of [3H]CP55940 from human CB2 receptor at 10 uM incubated for 90 mins. In a few lines: as §1
For assay [4], the target named is T3, Lysophosphatidylserine lipase ABHD12 (Mus musculus) (UniProt Q99LR1).
T3 sequence (whole entry): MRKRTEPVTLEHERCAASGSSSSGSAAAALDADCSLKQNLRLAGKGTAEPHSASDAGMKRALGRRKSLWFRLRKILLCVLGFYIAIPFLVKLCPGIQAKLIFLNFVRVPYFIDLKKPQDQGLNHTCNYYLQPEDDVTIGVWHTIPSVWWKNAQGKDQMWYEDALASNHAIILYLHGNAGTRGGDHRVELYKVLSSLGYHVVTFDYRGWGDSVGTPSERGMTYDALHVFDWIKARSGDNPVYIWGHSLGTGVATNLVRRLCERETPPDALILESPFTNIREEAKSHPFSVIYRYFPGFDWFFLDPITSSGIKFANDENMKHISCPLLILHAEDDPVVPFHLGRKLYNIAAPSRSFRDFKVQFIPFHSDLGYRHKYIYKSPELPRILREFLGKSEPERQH
Put plainly: Inhibition of mouse brain ABHD12 at 10 uM incubated with compound for 25 mins by TAMRA-FP probe based SDS-PAGE analysis. The format is tissue-based. An outline of the steps:
(§2)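 Mouse brain membranes (2 mg/mL final, in PBS) preincubated 25 min at 25 °C with test compound (10 μM final) or DMSO vehicle. Controls: JZL-184, URB597 4 μM, WWL70 10 μM, THL, MAFP 5 μM. TAMRA-FP 125 nM final added for 5 min at 25 °C. Reaction stopped with Laemmli buffer, 3 min at 25 °C then 10 min at 90 °C. Separation by 10% SDS-PAGE, fluorescence scanning, three independent experiments.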

Assay [5] deals with T4, Monoacylglycerol lipase ABHD6 (Mus musculus) (UniProt Q8R2Y0).
T4 sequence (whole entry): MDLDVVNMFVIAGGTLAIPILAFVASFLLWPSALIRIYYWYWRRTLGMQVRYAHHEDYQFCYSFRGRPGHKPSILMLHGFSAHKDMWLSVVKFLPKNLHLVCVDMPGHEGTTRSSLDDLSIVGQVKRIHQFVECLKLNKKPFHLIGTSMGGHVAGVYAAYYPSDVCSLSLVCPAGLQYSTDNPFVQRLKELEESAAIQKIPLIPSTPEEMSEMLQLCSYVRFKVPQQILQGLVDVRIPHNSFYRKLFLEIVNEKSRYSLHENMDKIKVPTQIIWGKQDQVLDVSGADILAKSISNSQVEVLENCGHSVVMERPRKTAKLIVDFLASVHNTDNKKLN
Put plainly: Inhibition of mouse brain ABHD6 at 10 uM incubated with compound for 25 mins by TAMRA-FP probe based SDS-PAGE analysis. The format is tissue-based. An outline of the steps: as §2

Assay [6] concerns the target T5, Lysophosphatidylserine lipase ABHD12 (Homo sapiens) (UniProt Q8N2K0).
T5 sequence (whole entry): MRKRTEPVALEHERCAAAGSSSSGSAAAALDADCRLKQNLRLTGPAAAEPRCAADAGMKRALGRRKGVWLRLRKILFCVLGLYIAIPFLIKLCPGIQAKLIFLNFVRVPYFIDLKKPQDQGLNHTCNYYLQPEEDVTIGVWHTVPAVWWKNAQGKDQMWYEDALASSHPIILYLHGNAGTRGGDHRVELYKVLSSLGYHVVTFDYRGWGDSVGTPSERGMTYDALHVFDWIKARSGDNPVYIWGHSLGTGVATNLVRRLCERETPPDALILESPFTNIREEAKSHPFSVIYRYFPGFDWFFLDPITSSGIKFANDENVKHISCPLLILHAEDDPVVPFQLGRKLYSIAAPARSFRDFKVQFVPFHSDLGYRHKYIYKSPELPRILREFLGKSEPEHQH
Put plainly: Inhibition of human ABHD12 transfected in HEK293 cells at 10 uM preincubated with compound for 30 mins followed by 2-OG addition and measured after 5 mins by liquid scintillation spectroscopy. The format is cell-based. The following applies: time 35.0 min. In a few lines: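 Homogenates (40 μg) of HEK293 cells stably transfected with hABHD6 or hABHD12. Compound 10 μM preincubated 30 min at 37 °C, 500 rpm, in Tris/EDTA buffer with 0.1% fatty acid-free BSA, pH 7.6. Controls: WWL70 10 μM or THL 20 μM; DMSO vehicle. 2-OG 10 μM added for 5 min at 37 °C. Stopped with ice-cold CHCl3:MeOH; aqueous phase counted. No-enzyme blanks used; non-transfected HEK293 hydrolysis subtracted.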

For assay [7], the target named is T2, Monoglyceride lipase (Homo sapiens). Put plainly: Reversible inhibition of human recombinant MAGL using 4-nitrophenylacetate as substrate incubated for 15 mins in presence of DTT by microplate reader analysis. In a few lines: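 Human recombinant MAGL (11 ng/well) in 10 mM Tris, pH 7.2, with 1 mM EDTA and 0.1 mg/mL BSA, at room temperature. Compound plus 4-NPA incubated 15 min with 10 μM DTT before enzyme addition. Compound final 320–0.02 nM. Absorbance at 405 nm after 30 min, blank-subtracted. IC50 from sigmoidal dose–response fit.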

Consider four compounds from ChEMBL document CHEMBL5532647, “Design, synthesis, ADME and biological evaluation of benzylpiperidine and benzylpiperazine derivatives as novel reversible monoacylglycerol lipase (MAGL) inhibitors” (Eur J Med Chem, 2024).

pIC50: −log10 of the molar value. Active and inactive are the calls of the source. The calls are words filed in the database; no cut-off is given here.

Chain of Cannabinoid receptor 1 (Homo sapiens) (P21554 whole entry): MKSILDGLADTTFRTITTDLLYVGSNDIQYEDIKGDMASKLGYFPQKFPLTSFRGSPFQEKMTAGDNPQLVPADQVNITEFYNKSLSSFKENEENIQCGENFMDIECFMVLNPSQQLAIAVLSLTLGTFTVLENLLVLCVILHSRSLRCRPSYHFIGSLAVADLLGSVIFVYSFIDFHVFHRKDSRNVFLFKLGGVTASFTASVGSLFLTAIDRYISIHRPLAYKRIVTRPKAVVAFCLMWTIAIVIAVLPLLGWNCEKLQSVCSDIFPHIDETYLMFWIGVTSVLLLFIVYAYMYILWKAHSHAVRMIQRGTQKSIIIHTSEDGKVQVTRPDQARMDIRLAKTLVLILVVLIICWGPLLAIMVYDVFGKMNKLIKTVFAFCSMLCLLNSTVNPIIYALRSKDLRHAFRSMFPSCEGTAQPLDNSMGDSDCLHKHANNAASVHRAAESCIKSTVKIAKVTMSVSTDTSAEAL
Chain of Cannabinoid receptor 2 (Homo sapiens) (P34972 whole entry): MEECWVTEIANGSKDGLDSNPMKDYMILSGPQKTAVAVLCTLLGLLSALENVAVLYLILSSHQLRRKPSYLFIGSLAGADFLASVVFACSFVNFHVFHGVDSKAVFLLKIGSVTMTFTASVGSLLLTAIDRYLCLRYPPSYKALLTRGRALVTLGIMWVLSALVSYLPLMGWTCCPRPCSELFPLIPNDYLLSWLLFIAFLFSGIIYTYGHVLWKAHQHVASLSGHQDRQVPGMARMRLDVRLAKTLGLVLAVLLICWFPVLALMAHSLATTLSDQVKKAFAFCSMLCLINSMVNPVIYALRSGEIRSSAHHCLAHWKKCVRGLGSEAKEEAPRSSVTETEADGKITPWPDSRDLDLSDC

By pIC50 is commonly meant −log10 of the IC50, conventionally taken in molar units. As for `O=C(c1cccc(O)c1)N1CCC(Cc2cccc(Sc3cc(C(F)(F)F)ccn3)c2)CC1`, the outcome in assay [1] and in assay [3] was inactive. Further, the pIC50 on Monoglyceride lipase is 8.60. Further, the inhibition result in assay [2] was “Active”. The inhibition entry in assay [4], in assay [5], in assay [6] and in assay [7] was “inactive” throughout.

`O=C(c1cccc(O)c1)N1CCC(Cc2ccc(F)c(Sc3cc(C(F)(F)F)ccn3)c2)CC1`: the outcome in assay [1] and in assay [3] was inactive. In addition, at Monoglyceride lipase, the pIC50 is 8.57. Moreover, the inhibition result in assay [2] is “Active”. Also, the inhibition entry in assay [4], in assay [5], in assay [6] and in assay [7] was “inactive” in each case.

Regarding `O=C(c1cc(O)ccc1F)N1CCC(Cc2cccc(Sc3cc(C(F)(F)F)ccn3)c2)CC1`, the result in assay [1] and in assay [3] was inactive. In addition, on Monoglyceride lipase, the pIC50 was 8.89. For the same compound, the inhibition result in assay [2] was “Active”. Further, the inhibition result in assay [4], in assay [5], in assay [6] and in assay [7] was “inactive” in each case.

Consider `O=C(c1cc(O)ccc1F)N1CCN(Cc2cccc(Sc3cc(C(F)(F)F)ccn3)c2)CC1`, for which the result in assay [1] and in assay [3] was inactive. Besides, the pIC50 at Monoglyceride lipase was 8.28. Further, in assay [2], the inhibition entry is “Active”. For the same compound, the inhibition entry in assay [4], in assay [5], in assay [6] and in assay [7] was “inactive” throughout.
